Bioassay records from PubChem.
Hits are enriched below; roughly 3.9% of the tested compounds scored in any of these assays.
CHRM1 agonist = human M1 muscarinic receptor agonists, primary screen, Fluo-8 calcium fluorescence, CHO-K1 cells, HTS; Muscarinic acetylcholine receptor M1 (Homo sapiens), P11229; CHO-K1 hM1, agonist mode; 0% DMSO, 100% acetylcholine EC100; activation, % at 3 µM; 360,000 compounds, 0.33% hits; AID 588814, 2011;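 active = activation above the run's mean compound activation plus 3 SD, cut at about 16% in these data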;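 note: peak over basal fluorescence ratio within a 140 s kinetic read after compound addition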
TAAR1 antagonist = human TAAR1 antagonists, primary screen, Fluo-8 calcium fluorescence, CHO RD-HGA16 cells; antagonist; 360,000 compounds, 1.5% hits; inhibition, % at 3 µM; AID 624466, 2012;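 active = inhibition above a per-plate cutoff, the mean inhibition of test compounds on that plate plus 3 SD, cut at about 49% in these data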
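System: RD-HGA16 CHO cells with stable hTAAR1 and Gα16 | Probe or stimulus: EC80 β-phenethylamine stimulus | Dosing: 3 µM, single point | Times: Dye loading 75 min at 37 °C, then 30 min room temperature | Measured by: Fluo-8 calcium-sensitive fluorescence | Read-out basis: % inhibition of agonist calcium response | Replicates: n of 1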
M1 antag = human M1 muscarinic receptor antagonists, primary screen, CHO-K1 cells, Fluo-8 calcium fluorescence, 1536-well. Muscarinic acetylcholine receptor M1 (Homo sapiens), P11229. AID 588852, 2011. inhibition, % at 3 µM. CHO-K1 hM1, ACh EC80 antagonist. 360,000 compounds, 1.3% hits;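 active = percent inhibition above its own plate's cutoff, namely the mean of that plate's compound wells plus 3 SD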;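 note: peak over basal fluorescence ratio during 140 s after agonist addition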
M1 PAM = human M1 muscarinic receptor positive allosteric modulators, primary screen, CHO-K1 cells, Fluo-8 calcium fluorescence, 1536-well; Muscarinic acetylcholine receptor M1 (Homo sapiens), P11229; CHO-K1 hM1, ACh EC20; 0% = ACh EC20, 100% = maximal ACh; activation, % at 3 µM; 360,000 compounds, 0.088% hits; AID 588819, 2011; in the data active = activation above about 19%, passing the limit was not always enough
TAAR1 ag = human TAAR1 agonists, primary screen, Fluo-8 calcium fluorescence, CHO RD-HGA16 cells; vehicle wells 0%, saturating PEA agonist 100%; 360,000 compounds, 0.99% hits; Trace amine-associated receptor 1 (Homo sapiens), Q96RJ0; activation, % at 3 µM; AID 624467, 2012;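 active = activation above the mean activation of all test compounds in the run plus 3 SD, cut at about 38% in these data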
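Benchmarks: low control DMSO, high control PEA (EC100); System: CHO RD-HGA16 cells carrying human TAAR1 plus Gα16; Detection: Fluo-8 fluorescence, 5 s baseline then 140 s kinetic read; Schedule: 17-24 h plating, Fluo-8 75 min 37 °C, 30 min RT; Read-out basis: % activation from peak over basal fluorescence ratio, DMSO-to-PEA scaled.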
HTR2A ag = mouse Htr2a agonists via beta-arrestin recruitment, primary screen, cell-based, luminescence | 5-hydroxytryptamine receptor 2A (Mus musculus), P35363 | CHO-K1 mHTR2A beta-arrestin complementation; percent of 30 µM serotonin response | activation, % at 7.6 µM | 360,000 compounds, 0.66% hits;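 active = activation above a run cutoff, the mean activation of all tested compounds plus 3 SD, cut at about 14% in these data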
Target sequence (P35363 whole entry, looked up): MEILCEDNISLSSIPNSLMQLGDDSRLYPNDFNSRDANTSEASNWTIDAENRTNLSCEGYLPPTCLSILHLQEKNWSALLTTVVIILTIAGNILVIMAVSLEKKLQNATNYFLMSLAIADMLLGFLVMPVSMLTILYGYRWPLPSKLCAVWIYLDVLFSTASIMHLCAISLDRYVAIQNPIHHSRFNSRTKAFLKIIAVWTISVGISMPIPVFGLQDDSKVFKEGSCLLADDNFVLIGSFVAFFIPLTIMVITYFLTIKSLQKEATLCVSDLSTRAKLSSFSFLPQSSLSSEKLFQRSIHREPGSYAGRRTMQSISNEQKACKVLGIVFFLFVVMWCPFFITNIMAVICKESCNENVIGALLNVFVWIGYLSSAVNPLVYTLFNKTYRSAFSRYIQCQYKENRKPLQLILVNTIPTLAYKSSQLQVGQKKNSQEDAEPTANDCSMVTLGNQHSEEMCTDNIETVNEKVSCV
MOR ag counter = OPRM1 agonists via beta-arrestin recruitment, confirmation, counter-screen for mouse HTR2A agonist project, cell-based, luminescence, single concentration. activation, % at 9.3 µM. U2OS OPRM1 beta-arrestin PathHunter; DMSO 0%, DAMGO 9.3 µM 100%. shares compounds with HTR2A ag. AID 624380, 2012. 2,300 compounds, 5.3% hits;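 active = mean activation above the mean of DMSO-only wells plus 3 SD, cut at about 0.5% in these data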
HTR2A ag conf = mouse HTR2A agonists, beta-arrestin recruitment, confirmation, cell-based, luminescence, CHO-K1 PathHunter, triplicate. shares compounds with HTR2A ag. DMSO 0%, 30 µM serotonin 100%. activation, % at 7.6 µM. 2,300 compounds, 19% hits. AID 624381, 2012;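 active = mean activation across triplicates above the hit threshold derived in the original primary screen, cut at about 15% in these data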
A number is an active result; . = inactive; / = not tested or not shown.

SMILES	CHRM1 agonist	TAAR1 antagonist	M1 antag	M1 PAM	TAAR1 ag	HTR2A ag	MOR ag counter	HTR2A ag conf
COc1cccc(CNCCNC(=O)c2nonc2N)c1	.	.	.	.	.	19	.	.
CC(C)NC(=O)N[C@H]1CC[C@H](CC(=O)NCc2ccc(Oc3ccccc3)cc2)O[C@@H]1CO	/	.	/	/	.	14.8	.	.
COCCn1c(C)c(C)c2c(NCCc3ccccc3)ncnc21	.	.	.	.	.	.	/	/
O=C(Nc1cccc(NC(=O)c2cccs2)c1)c1ccc2c(c1)OCCO2	.	.	.	.	.	.	/	/
Cc1ccc(C(=O)OCC(=O)Nc2ccccc2)cc1NC(=O)c1ccco1	.	.	.	.	.	.	/	/
CN1C(=O)NC(c2ccc(O)cc2)C2=C1CN(c1ccc(O)cc1)C2=O (stereo unspecified)	.	.	.	.	.	20	.	.
CSCCC(NC(=O)c1ccc(Cl)cc1Cl)C(=O)NNC(=O)c1ccncc1 (stereo unspecified)	.	.	.	.	.	.	/	/
Cc1c(C(=O)NCCC#N)sc(=O)n1Cc1ccccc1F	.	.	.	.	.	.	/	/
Cc1ccsc1C(=O)N1CCCC(C)(C(=O)O)C1 (stereo unspecified)	.	.	.	.	.	15	.	.
COc1ccc(Cl)cc1CC1(C)C(=O)Nc2ccc(-c3ccccc3OC)cc21 (stereo unspecified)	.	.	.	.	.	21	.	17
N#CCN1CCCC(C(N)=O)C1 (stereo unspecified)	.	.	.	.	.	19	.	.
COc1ccc(NC(=O)c2ccc(NC(=O)CCS(=O)(=O)c3cccs3)cc2)cc1	.	53.0	.	.	.	.	/	/
COc1cc2c3nnc(-c4ccc(F)cc4)c-3cn(Cc3ccc(F)cc3)c2cc1OC	.	.	.	.	.	18	.	15
CC(OC(=O)/C=C/c1ccccc1)C(=O)N1CCc2ccccc21 (stereo unspecified)	.	.	.	.	.	.	/	/
COc1ccc(OC)c(CCNC(=O)c2ccc(NC3=NC4CS(=O)(=O)CC4S3)cc2)c1 (stereo unspecified)	.	.	.	.	.	17	.	.
COc1ccc(Cn2c(=O)[nH]c3cc(C(=O)N4CCN(c5ccccn5)CC4)ccc3c2=O)cc1	.	.	.	.	.	.	/	/
O=C(NCCc1ccccc1)C1CCC(CNS(=O)(=O)c2ccccc2)CC1 (stereo unspecified)	.	.	.	.	.	.	/	/
COc1cc(OC)cc(C(=O)NCC(=O)Nc2ccc(OC)c(Cl)c2)c1	.	.	.	.	.	.	/	/
CC1=C(C(=O)O)N2C(=O)C(NC(=O)c3ccccc3Cl)C2SC1 (stereo unspecified)	.	.	.	.	.	.	/	/
Cc1ccc(C)c(-n2c(CNc3ccc(F)cc3)nnc2SCC(N)=O)c1	.	.	.	.	.	18	.	.
CN(Cc1ccccc1)N=Nc1nc[nH]c1C(N)=O	.	.	.	.	.	17	.	.
Cc1cc2oc3ccc(NCCCn4ccnc4)cc3c(=O)c2cc1C	.	.	.	.	.	20.4	1.4	.
